Drawing on ChEMBL document CHEMBL1122537, “Acidic furo[3,2-b]indoles. A new series of potent antiallergy agents” (J Med Chem, 1984), this text covers IC50 and inhibition for 26 compounds.

Holding throughout (assay type): functional
Assay [1] is filed under the species Cavia porcellus. The experiment in a line: In vitro Schultz-Dale Test against isolated guinea pig lung strips repeatedly challenged with antigen in the presence of an antihistamine (H1) at a concentration 30 uM.
For assay [2], the species on record is Cavia porcellus. As to the kind of experiment: Compound was evaluated in vitro by SDT (Schultz-Dale Test) against isolated guinea pig lung strips repeatedly challenged with antigen in the presence of an antihistamine (H1) at a concentration 10 uM.
The species named for assay [3] is Cavia porcellus. As to the kind of experiment: Compound was evaluated in vitro by SDT (Schultz-Dale Test) against isolated guinea pig lung strips repeatedly challenged with antigen in the presence of an antihistamine (H1) at a concentration 30 uM; i = No significant activity at 1.0 uM.
For assay [4], the species on record is Cavia porcellus. As to the kind of experiment: Compound was evaluated in vitro by SDT (Schultz-Dale Test) against isolated guinea pig lung strips repeatedly challenged with antigen in the presence of an antihistamine (H1) at a concentration […]. Put shortly:
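Lung strips in Tyrode's pH 7.4, 37 °C, with mepyramine 1 µM, at 300 mg base-line tension. Drug in 0.2% NaHCO3 is added 15 min before the ovalbumin bolus. Percent inhibition is taken against the tissue's prior control contraction, usually on four or more tissues. IC50 by linear regression.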

Assay [5] is filed under the species Cavia porcellus. The experiment in a line: Compound was evaluated in vitro by SDT (Schultz-Dale Test) against isolated guinea pig lung strips repeatedly challenged with antigen in the presence of an antihistamine (H1); c = No activity at a concentration 30 uM.
The species entered for assay [6] is Cavia porcellus. As to the kind of experiment: Compound was evaluated in vitro by SDT (Schultz-Dale Test) against isolated guinea pig lung strips repeatedly challenged with antigen in the presence of an antihistamine (H1); b = No activity at a concentration 30 uM.

On to `COc1ccc2c(c1)c1oc(-c3nn[nH]n3)c(OC)c1n2-c1ccccc1`, for which the IC50 in the assay filed under Cavia porcellus [1] was found to be 1500 nM.

Regarding `O=C(O)c1cc2c(o1)c1ccccc1n2-c1ccccc1`, the inhibition at 10 µM in the assay listed under Cavia porcellus [2] turned out to be 33%.

Regarding `COc1ccc2c(c1)c1oc(C(=O)Nc3nn[nH]n3)c(OC(C)C)c1n2-c1ccccc1`, the IC50 in the assay filed under Cavia porcellus [1] was 2800 nM.

In the case of `CCCc1c2c(c(O)c3c(=O)cc(C(=O)O)oc13)CCCC2` [PROXICROMIL], the IC50 in the assay listed under Cavia porcellus [1] came out at 6300 nM.

Turning to `CCCCCCCCCOc1c(C(=O)Nc2nn[nH]n2)oc2c3ccccc3n(-c3ccccc3)c12`, the IC50 entry in the assay listed under Cavia porcellus [3] was “No significant activity”.

Consider `CC(C)NCC(O)c1ccc(O)c(O)c1` (stereo unspecified) [ISOPROTERENOL], for which, in the assay filed under Cavia porcellus [4], the IC50 amounted to 0.15 nM.

As for `COc1c(-c2nn[nH]n2)oc2c3ccccc3n(C)c12`, the IC50 entry in the assay listed under Cavia porcellus [5] is reported as “No activity”.

For the compound `CC(C)Oc1c(C(=O)Nc2nn[nH]n2)oc2c3ccccc3n(-c3ccccc3)c12`, in the assay filed under Cavia porcellus [1], the IC50 worked out at 60 nM.

Regarding `COc1ccc2c(c1)c1oc(C(=O)O)c(OC)c1n2-c1ccccc1`, the IC50 in the assay filed under Cavia porcellus [1] turned out to be 2800 nM.

`CCOc1c(C(=O)OC)oc2c3cc(OC)ccc3n(-c3ccccc3)c12`: in the assay filed under Cavia porcellus [2], the inhibition at 10 µM amounted to 24%.

With `COc1c(C(=O)Nc2nn[nH]n2)oc2c3ccccc3n(C)c12`, in the assay listed under Cavia porcellus [1], the IC50 was determined as 21600 nM.

Turning to `COc1c(-c2nn[nH]n2)oc2c3ccccc3n(-c3ccccc3)c12`, in the assay filed under Cavia porcellus [1], the IC50 stood at 2900 nM.

Turning to `CCCc1c(OCC(O)COc2ccc3c(=O)cc(C(=O)O)oc3c2CCC)ccc(C(C)=O)c1O` (stereo unspecified) [FPL-55712], in the assay filed under Cavia porcellus [1], the IC50 was 2400 nM.

`CCOc1c(-c2nn[nH]n2)oc2c3cc(OC)ccc3n(-c3ccccc3)c12`: the IC50 in the assay filed under Cavia porcellus [1] was found to be 1700 nM.

Take `COc1ccc2c(c1)c1oc(C(=O)Nc3nn[nH]n3)c(OC)c1n2-c1ccccc1`: the IC50 in the assay listed under Cavia porcellus [1] came to 900 nM.

For `COC(=O)c1oc2c3ccccc3n(-c3ccccc3)c2c1OC`, the inhibition entry in the assay filed under Cavia porcellus [6] was “No activity”.

As for `CC(C)Oc1c(C(=O)O)oc2c3ccccc3n(-c3ccccc3)c12`, the IC50 in the assay filed under Cavia porcellus [1] is 3700 nM.

Regarding `CCOc1c(C(=O)Nc2nn[nH]n2)oc2c3ccccc3n(-c3ccccc3)c12`, the IC50 in the assay listed under Cavia porcellus [1] came out at 200 nM.

For `CCOc1c(C(=O)Nc2nn[nH]n2)oc2c3cc(OC)ccc3n(-c3ccccc3)c12`, the IC50 in the assay filed under Cavia porcellus [1] worked out at 2200 nM.

Take `COc1c(C(=O)Nc2nn[nH]n2)oc2c3ccccc3n(-c3ccccc3)c12`: in the assay listed under Cavia porcellus [1], the half-inhibitory concentration (IC50) came out at 500 nM.

For `COC(=O)c1oc2c3cc(OC)ccc3n(-c3ccccc3)c2c1OC`, the inhibition at 10 µM in the assay filed under Cavia porcellus [2] came to 23%.

Regarding `COc1c(C(=O)O)oc2c3ccccc3n(C)c12`, the IC50 entry in the assay listed under Cavia porcellus [5] is given as “No activity”.

Take `CCOc1c(C(=O)O)oc2c3ccccc3n(-c3ccccc3)c12`: in the assay filed under Cavia porcellus [1], the IC50 worked out at 3200 nM.

Turning to `CCOc1c(-c2nn[nH]n2)oc2c3ccccc3n(-c3ccccc3)c12`, the half-inhibitory concentration (IC50) in the assay listed under Cavia porcellus [1] worked out at 3200 nM.

`CCOc1c(C(=O)O)oc2c3cc(OC)ccc3n(-c3ccccc3)c12`: the IC50 in the assay listed under Cavia porcellus [1] stood at 4300 nM.

In the case of `COc1c(C(=O)O)oc2c3ccccc3n(-c3ccccc3)c12`, the 50% inhibitory concentration (IC50) in the assay filed under Cavia porcellus [1] is 4600 nM.

A word on the IC50: it is the midpoint of a concentration-inhibition curve. Broadly, the inhibition is the relative decrease from the control value, in per cent.
